Reference: ChEMBL document CHEMBL1132573, “Novel antitumor 2-cyanoaziridine-1-carboxamides” (J Med Chem, 1999)

Assays:
[1] = Number of colony forming cells of human melanoma tumor showing sensitivity among the 10 colony forming cells tested in vitro at compound concentration of 2.0 uM; type: functional
Procedure, shortened: (§1)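 Fresh human tumor specimens from patients at the Arizona Cancer Center, run in the human tumor cloning (colony-forming) assay by a standard protocol. Read-out was [3H]thymine uptake by tumor-colony-forming cells.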

[2] = Number of colony forming cells of human stomach tumor showing sensitivity among the 1 colony forming cells tested in vitro at compound concentration of 0.2 uM; type: functional
Procedure, shortened: (§2)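 Fresh human tumor specimens, obtained from patients at the Arizona Cancer Center, were tested as tumor-colony-forming cells in the human tumor cloning assay. Sensitivity was scored as a 50% or greater decrease in […] uptake by treated colony-forming cells relative to untreated control colony-forming cells. The value is the count of sensitive specimens among those tested.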

[3] = Number of colony forming cells of human lung tumor showing sensitivity among the 2 colony forming cells tested in vitro at compound concentration of 0.2 uM; type: functional; procedure, shortened: as §1
L1210 [4] = test: Inhibition of cell growth in drug sensitive L1210 leukemia cell line determined by MTT assay; type: functional, cell-based; settings: Mus musculus
[5] = Number of colony forming cells of human lung tumor showing sensitivity among the 2 colony forming cells tested in vitro at compound concentration of 2.0 uM; type: functional; procedure, shortened: as §1
[6] = Number of colony forming cells of human myeloma tumor showing sensitivity among the 2 colony forming cells tested in vitro at compound concentration of 0.2 uM; type: functional; procedure, shortened: as §1
[7] = Number of colony forming cells of human gynecologic tumor showing sensitivity among the 4 colony forming cells tested in vitro at compound concentration of 20 uM; type: functional; procedure, shortened: as §1
[8] = Number of colony forming cells of human lung tumor showing sensitivity among the 2 colony forming cells tested in vitro at compound concentration of 20 uM; type: functional; procedure, shortened: as §1
[9] = Number of colony forming cells of human melanoma tumor showing sensitivity among the 5 colony forming cells tested in vitro at compound concentration of 0.2 uM; type: functional; procedure, shortened: as §1
Breast carcinoma cell [10] = test: Number of colony forming cells of human breast tumor showing sensitivity among the 4 colony forming cells tested in vitro at compound concentration of 20 uM; type: functional; procedure, shortened: as §1
[11] = Number of colony forming cells of human sarcoma tumor showing sensitivity among the 2 colony forming cells tested in vitro at compound concentration of 0.2 uM; type: functional; procedure, shortened: as §2
[12] = Number of colony forming cells of human sarcoma tumor showing sensitivity among the 8 colony forming cells tested in vitro at compound concentration of 2.0 uM; type: functional; procedure, shortened: as §2
[13] = Number of colony forming cells of human myeloma tumor showing sensitivity among the 2 colony forming cells tested in vitro at compound concentration of 20 uM; type: functional; procedure, shortened: as §1
[14] = Number of colony forming cells of human ovary tumor showing sensitivity among the 10 colony forming cells tested in vitro at compound concentration of 0.2 uM; type: functional, Female gonad; procedure, shortened: as §1
OVCAR-3 = test: Inhibition of cell growth in (OVCAR-3) ovarian cell line; type: functional, cell-based; settings: Homo sapiens
[15] = Number of colony forming cells of human ovary tumor showing sensitivity among the 11 colony forming cells tested in vitro at compound concentration of 2.0 uM; type: functional, Female gonad; procedure, shortened: as §1
MCF7 [16] = test: Inhibition of cell growth in (MCF7 breast) dox cell line; type: functional, cell-based; settings: Homo sapiens
[17] = Number of colony forming cells of human ovary tumor showing sensitivity among the 10 colony forming cells tested in vitro at compound concentration of 20 uM; type: functional, Female gonad; procedure, shortened: as §1
[18] = Number of colony forming cells of human stomach tumor showing sensitivity among the 1 colony forming cells tested in vitro at compound concentration of 2.0 uM; type: functional; procedure, shortened: as §2
A549 = test: Inhibition of cell growth in (A-549) lung cell line; type: functional, cell-based; settings: Homo sapiens
RPMI-8226 [19] = test: Inhibition of cell growth in drug sensitive 8226 myeloma cell line; type: functional, cell-based; settings: Homo sapiens
WiDr [20] = test: Inhibition of cell growth in drug sensitive WiDr colon cell line; type: functional, cell-based; settings: Homo sapiens
Breast carcinoma cell [21] = test: Number of colony forming cells of human breast tumor showing sensitivity among the 4 colony forming cells tested in vitro at compound concentration of 0.2 uM; type: functional; procedure, shortened: as §1
[22] = Number of colony forming cells of human myeloma tumor showing sensitivity among the 2 colony forming cells tested in vitro at compound concentration of 2.0 uM; type: functional; procedure, shortened: as §1
MCF7 [23] = test: Inhibition of cell growth in (MCF7 breast) mitox cell line; type: functional, cell-based; settings: Homo sapiens
[24] = Number of colony forming cells of human sarcoma tumor showing sensitivity among the 8 colony forming cells tested in vitro at compound concentration of 20 uM; type: functional; procedure, shortened: as §2
[25] = Number of colony forming cells of human gynecologic tumor showing sensitivity among the 4 colony forming cells tested in vitro at compound concentration of 0.2 uM; type: functional; procedure, shortened: as §1
[26] = Number of colony forming cells of human gynecologic tumor showing sensitivity among the 4 colony forming cells tested in vitro at compound concentration of 2.0 uM; type: functional; procedure, shortened: as §1
L1210 [27] = test: Inhibition of cell growth in (L1210 leukemia) MDR cells determined by MTT assay; type: functional, cell-based; settings: Mus musculus
A-375 = test: Inhibition of cell growth in (A375) melan cell line; type: functional, cell-based; settings: Homo sapiens
[28] = Number of colony forming cells of human stomach tumor showing sensitivity among the 1 colony forming cells tested in vitro at compound concentration of 20 uM; type: functional; procedure, shortened: as §2
WiDr [29] = test: Inhibition of cell growth in drug resistant WiDr colon cell line; type: functional, cell-based; settings: Homo sapiens
[30] = Number of colony forming cells of human melanoma tumor showing sensitivity among the 10 colony forming cells tested in vitro at compound concentration of 20 uM; type: functional; procedure, shortened: as §1
RPMI-8226 [31] = test: Inhibition of cell growth in drug resistant 8226 myeloma cell line; type: functional, cell-based; settings: Homo sapiens
Breast carcinoma cell [32] = test: Number of colony forming cells of human breast tumor showing sensitivity among the 4 colony forming cells tested in vitro at compound concentration of 2.0 uM; type: functional; procedure, shortened: as §1
MCF7 [33] = test: Inhibition of cell growth in drug sensitive MCF-7 breast cell line; type: functional, cell-based; settings: Homo sapiens

## N#CC1CN1C(=O)Nc1ccccc1 (configuration not stated)
[1]
  Sensitivity: 8
[2]
  Sensitivity: 1
[3]
  Sensitivity: 0
L1210 [4]
  IC50: 1.2 µM
[5]
  Sensitivity: 1
[6]
  Sensitivity: 2
[7]
  Sensitivity: 3
[8]
  Sensitivity: 2
[9]
  Sensitivity: 3
Breast carcinoma cell [10]
  Sensitivity: 3
[11]
  Sensitivity: 2
[12]
  Sensitivity: 4
[13]
  Sensitivity: 2
[14]
  Sensitivity: 3
OVCAR-3
  IC50: 6.8 µM
[15]
  Sensitivity: 10
MCF7 [16]
  IC50: 2600 nM
[17]
  Sensitivity: 10
[18]
  Sensitivity: 1
A549
  IC50: 9 µM
RPMI-8226 [19]
  IC50: 5.3 µM
WiDr [20]
  IC50: 5 µM
Breast carcinoma cell [21]
  Sensitivity: 2
[22]
  Sensitivity: 2
MCF7 [23]
  IC50: 4.3 µM
[24]
  Sensitivity: 5
[25]
  Sensitivity: 0
[26]
  Sensitivity: 2
L1210 [27]
  IC50: 11 µM
A-375
  IC50: 11 µM
[28]
  Sensitivity: 1
WiDr [29]
  IC50: 12 µM
[30]
  Sensitivity: 10
RPMI-8226 [31]
  IC50: 8 µM
Breast carcinoma cell [32]
  Sensitivity: 2
MCF7 [33]
  IC50: 2900 nM

## N#CC1CN1C(=O)Nc1ccc([N+](=O)[O-])cc1 (configuration not stated)
L1210 [4]
  IC50: 2.6 µM
OVCAR-3
  IC50: 6.5 µM
MCF7 [16]
  IC50: 3000 nM
A549
  IC50: 3.9 µM
RPMI-8226 [19]
  IC50: 9.1 µM
WiDr [20]
  IC50: 4.3 µM
MCF7 [23]
  IC50: 3 µM
L1210 [27]
  IC50: 2.6 µM
A-375
  IC50: 3.9 µM
WiDr [29]
  IC50: 3.7 µM
RPMI-8226 [31]
  IC50: 8.6 µM
MCF7 [33]
  IC50: 3000 nM

## N#CC1CN1C(=O)Nc1cccc2ccccc12 (configuration not stated)
L1210 [4]
  IC50: 7.2 µM
OVCAR-3
  IC50: 5.9 µM
MCF7 [16]
  IC50: 1700 nM
A549
  IC50: 2.5 µM
RPMI-8226 [19]
  IC50: 8 µM
WiDr [20]
  IC50: 2.4 µM
MCF7 [23]
  IC50: 2 µM
L1210 [27]
  IC50: 2.5 µM
A-375
  IC50: 4.2 µM
WiDr [29]
  IC50: 2.5 µM
RPMI-8226 [31]
  IC50: 8.9 µM
MCF7 [33]
  IC50: 2000 nM

## N#CC1CN1C(=O)NCc1ccccc1 (configuration not stated)
L1210 [4]
  IC50: 3.8 µM
OVCAR-3
  IC50: 5 µM
MCF7 [16]
  IC50: 6000 nM
A549
  IC50: 7.4 µM
RPMI-8226 [19]
  IC50: 9 µM
WiDr [20]
  IC50: 5.3 µM
MCF7 [23]
  IC50: 3.4 µM
L1210 [27]
  IC50: 10 µM
A-375
  IC50: 11 µM
WiDr [29]
  IC50: 10 µM
RPMI-8226 [31]
  IC50: 11 µM
MCF7 [33]
  IC50: 7400 nM
